Data as given in ChEMBL document CHEMBL5058577, “EUbOPEN Chemogenomics Library 2 (Multiplex)” (2022).

Tested on: U2OS
Assay: Multiplex assay against U2OS
Assay type: toxicity, cell-based
Details: human
Method in brief: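 Cells were classed with CellPathfinder machine-learning gating, first as Hoechst high-intensity objects or normal cells, then (normal cells) as healthy, pyknosed or fragmented nuclei, and finally (pyknosed cells) as mitotic or apoptotic. Staining of live cells at seeding used Hoechst33342, BioTracker Green Microtubule Cytoskeleton Dye, MitoTracker Red and Annexin V Alexa Fluor 680, with imaging on a CQ1 microscope at 37°C and 5% CO2 after compound addition. Tubulin, mitochondrial-mass and membrane-permeability phenotypes are per cents of healthy-nucleus cells.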

[1] = 12 h, 1 µM, compound concentration 1 uM, replicate 1
[2] = 12 h, 1 µM, compound concentration 1 uM, replicate 2
[3] = 12 h, 10 µM, compound concentration 10 uM, replicate 1
[4] = 12 h, 10 µM, compound concentration 10 uM, replicate 2
[5] = 24 h, 1 µM, compound concentration 1 uM, replicate 1
[6] = 24 h, 1 µM, compound concentration 1 uM, replicate 2
[7] = 24 h, 10 µM, compound concentration 10 uM, replicate 1
[8] = 24 h, 10 µM, compound concentration 10 uM, replicate 2
[9] = 48 h, 1 µM, compound concentration 1 uM, replicate 1
[10] = 48 h, 1 µM, compound concentration 1 uM, replicate 2
[11] = 48 h, 10 µM, compound concentration 10 uM, replicate 1
[12] = 48 h, 10 µM, compound concentration 10 uM, replicate 2

For `CN[C@@H](C)C(=O)N[C@H](C(=O)N1CCC[C@H]1C(=O)Nc1snnc1-c1ccccc1)C1CCCCC1` [GDC-0152], the “Population Apoptotic (%)” value [1] was 60%, the “Population Fragmented Nuclei (%)” value [1] was 25% and the “Population Healthy Nuclei (%)” value [1] was 61%. For the same compound, the “Population Hoechst High Intensity Objects (%)” value [1] was 5%, the “Population Membrane Permeable-Phenotype (%)” value [1] was 51% and the “Population Mitochondria Different-Phenotype (%)” value [1] was 24%. For the same compound, the “Population Mitotic Cells (%)” value [1] was 39%, the “Population Normal (%)” value [1] was 94% and the “Population Pyknosed Nuclei (%)” value [1] was 13%. The “Population Tubulin-Different-Phenotype (%)” value [1] was 47%, the “Total Cell Count” value [1] was 176 and the “Population Apoptotic (%)” value [2] was 89%. For the same compound, the “Population Fragmented Nuclei (%)” value [2] was 21%, the “Population Healthy Nuclei (%)” value [2] was 60% and the “Population Hoechst High Intensity Objects (%)” value [2] was 11%. For the same compound, the “Population Membrane Permeable-Phenotype (%)” value [2] was 50%, the “Population Mitochondria Different-Phenotype (%)” value [2] was 38% and the “Population Mitotic Cells (%)” value [2] was 10%. The “Population Normal (%)” value [2] was 88%, the “Population Pyknosed Nuclei (%)” value [2] was 17% and the “Population Tubulin-Different-Phenotype (%)” value [2] was 52%. For the same compound, the “Total Cell Count” value [2] was 121, the “Population Apoptotic (%)” value [3] was 72% and the “Population Fragmented Nuclei (%)” value [3] was 39%. For the same compound, the “Population Healthy Nuclei (%)” value [3] was 44%, the “Population Hoechst High Intensity Objects (%)” value [3] was 4% and the “Population Membrane Permeable-Phenotype (%)” value [3] was 65%. For the same compound, the “Population Mitochondria Different-Phenotype (%)” value [3] was 61%, the “Population Mitotic Cells (%)” value [3] was 27% and the “Population Normal (%)” value [3] was 95%. For the same compound, the “Population Pyknosed Nuclei (%)” value [3] was 16%, the “Population Tubulin-Different-Phenotype (%)” value [3] was 76% and the “Total Cell Count” value [3] was 208. For the same compound, the “Population Apoptotic (%)” value [4] was 70%, the “Population Fragmented Nuclei (%)” value [4] was 18% and the “Population Healthy Nuclei (%)” value [4] was 65%. For the same compound, the “Population Hoechst High Intensity Objects (%)” value [4] was 5%, the “Population Membrane Permeable-Phenotype (%)” value [4] was 73% and the “Population Mitochondria Different-Phenotype (%)” value [4] was 70%. For the same compound, the “Population Mitotic Cells (%)” value [4] was 29%, the “Population Normal (%)” value [4] was 94% and the “Population Pyknosed Nuclei (%)” value [4] was 15%. The “Population Tubulin-Different-Phenotype (%)” value [4] was 91%, the “Total Cell Count” value [4] was 114 and the “Population Apoptotic (%)” value [5] was 72%. The “Population Fragmented Nuclei (%)” value [5] was 21%, the “Population Healthy Nuclei (%)” value [5] was 55% and the “Population Hoechst High Intensity Objects (%)” value [5] was 5%. The “Population Membrane Permeable-Phenotype (%)” value [5] was 20%, the “Population Mitochondria Different-Phenotype (%)” value [5] was 18% and the “Population Mitotic Cells (%)” value [5] was 27%. For the same compound, the “Population Normal (%)” value [5] was 94%, the “Population Pyknosed Nuclei (%)” value [5] was 23% and the “Population Tubulin-Different-Phenotype (%)” value [5] was 19%. The “Total Cell Count” value [5] was 196, the “Population Apoptotic (%)” value [6] was 85% and the “Population Fragmented Nuclei (%)” value [6] was 34%. The “Population Healthy Nuclei (%)” value [6] was 44%, the “Population Hoechst High Intensity Objects (%)” value [6] was 8% and the “Population Membrane Permeable-Phenotype (%)” value [6] was 25%. For the same compound, the “Population Mitochondria Different-Phenotype (%)” value [6] was 28%, the “Population Mitotic Cells (%)” value [6] was 14% and the “Population Normal (%)” value [6] was 91%. The “Population Pyknosed Nuclei (%)” value [6] was 21%, the “Population Tubulin-Different-Phenotype (%)” value [6] was 27% and the “Total Cell Count” value [6] was 144. For the same compound, the “Population Apoptotic (%)” value [7] was 68%, the “Population Fragmented Nuclei (%)” value [7] was 36% and the “Population Healthy Nuclei (%)” value [7] was 43%. For the same compound, the “Population Hoechst High Intensity Objects (%)” value [7] was 3%, the “Population Membrane Permeable-Phenotype (%)” value [7] was 53% and the “Population Mitochondria Different-Phenotype (%)” value [7] was 59%. The “Population Mitotic Cells (%)” value [7] was 31%, the “Population Normal (%)” value [7] was 96% and the “Population Pyknosed Nuclei (%)” value [7] was 20%. The “Population Tubulin-Different-Phenotype (%)” value [7] was 59%, the “Total Cell Count” value [7] was 220 and the “Population Apoptotic (%)” value [8] was 92%. For the same compound, the “Population Fragmented Nuclei (%)” value [8] was 20%, the “Population Healthy Nuclei (%)” value [8] was 40% and the “Population Hoechst High Intensity Objects (%)” value [8] was 10%. For the same compound, the “Population Membrane Permeable-Phenotype (%)” value [8] was 59%, the “Population Mitochondria Different-Phenotype (%)” value [8] was 65% and the “Population Mitotic Cells (%)” value [8] was 7%. The “Population Normal (%)” value [8] was 89%, the “Population Pyknosed Nuclei (%)” value [8] was 38% and the “Population Tubulin-Different-Phenotype (%)” value [8] was 81%. For the same compound, the “Total Cell Count” value [8] was 121, the “Population Apoptotic (%)” value [9] was 93% and the “Population Fragmented Nuclei (%)” value [9] was 35%. For the same compound, the “Population Healthy Nuclei (%)” value [9] was 32%, the “Population Hoechst High Intensity Objects (%)” value [9] was 8% and the “Population Membrane Permeable-Phenotype (%)” value [9] was 16%. For the same compound, the “Population Mitochondria Different-Phenotype (%)” value [9] was 12%, the “Population Mitotic Cells (%)” value [9] was 6% and the “Population Normal (%)” value [9] was 91%. The “Population Pyknosed Nuclei (%)” value [9] was 32%, the “Population Tubulin-Different-Phenotype (%)” value [9] was 9% and the “Total Cell Count” value [9] was 246. For the same compound, the “Population Apoptotic (%)” value [10] was 88%, the “Population Healthy Nuclei (%)” value [10] was 30% and the “Population Membrane Permeable-Phenotype (%)” value [10] was 38%. For the same compound, the “Population Mitochondria Different-Phenotype (%)” value [10] was 17%, the “Population Mitotic Cells (%)” value [10] was 11% and the “Population Pyknosed Nuclei (%)” value [10] was 34%. For the same compound, the “Population Tubulin-Different-Phenotype (%)” value [10] was 27%, the “Total Cell Count” value [10] was 170 and the “Population Apoptotic (%)” value [11] was 100%. The “Population Fragmented Nuclei (%)” value [11] was 47%, the “Population Healthy Nuclei (%)” value [11] was 22% and the “Population Hoechst High Intensity Objects (%)” value [11] was 11%. The “Population Membrane Permeable-Phenotype (%)” value [11] was 39%, the “Population Mitochondria Different-Phenotype (%)” value [11] was 39% and the “Population Mitotic Cells (%)” value [11] was 0%. For the same compound, the “Population Normal (%)” value [11] was 88%, the “Population Pyknosed Nuclei (%)” value [11] was 29% and the “Population Tubulin-Different-Phenotype (%)” value [11] was 43%. For the same compound, the “Total Cell Count” value [11] was 246, the “Population Apoptotic (%)” value [12] was 98% and the “Population Fragmented Nuclei (%)” value [12] was 45%. For the same compound, the “Population Healthy Nuclei (%)” value [12] was 8%, the “Population Hoechst High Intensity Objects (%)” value [12] was 14% and the “Population Membrane Permeable-Phenotype (%)” value [12] was 80%. For the same compound, the “Population Mitochondria Different-Phenotype (%)” value [12] was 50%, the “Population Mitotic Cells (%)” value [12] was 1% and the “Population Normal (%)” value [12] was 85%. The “Population Pyknosed Nuclei (%)” value [12] was 45%, the “Population Tubulin-Different-Phenotype (%)” value [12] was 80% and the “Total Cell Count” value [12] was 138.
